According to ChEMBL document CHEMBL1255401, “Penicillin sulfone inhibitors of class D beta-lactamases” (Antimicrob Agents Chemother, 2010):
pKi: −log10 of the molar value.

Key:
[1] = Ratio of Kcat to Km for Beta-lactamase OXA-1 expressed in Escherichia coli BL21 (DE3)
Summary of the method: (§1)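 OXA-1 from E. coli BL21(DE3) with pET 12a(+) blaOXA-1, IPTG-induced (0.2 mM), released with lysozyme/EDTA, purified by preparative isoelectric focusing. Continuous spectrophotometric hydrolysis assays of oxacillin, ampicillin, nitrocefin and cephaloridine at room temperature in 50 mM sodium phosphate with 20 mM bicarbonate, run in triplicate. Initial rates versus substrate concentration fitted to give kcat, Km and kcat/Km.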

[2] = Activity of Beta-lactamase OXA-1 expressed in Escherichia coli BL21 (DE3); summary of the method: as §1
[3] = Inhibition of Beta-lactamase OXA-14 expressed in Escherichia coli BL21 (DE3) by nitrocefin hydrolysis assay
Summary of the method: (§2)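 Competition assay at room temperature in 50 mM sodium phosphate with 20 mM bicarbonate, run in triplicate. Enzyme at 11 nM, reporter substrate 50 μM nitrocefin, inhibitor at 4 μM to 9 mM depending on inhibitor and enzyme. Initial velocities taken immediately after mixing, 1/v plotted against [I] and fitted linearly. Ki obtained as y-intercept divided by slope.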

[4] = Inhibition of Beta-lactamase OXA-17 expressed in Escherichia coli BL21 (DE3) by nitrocefin hydrolysis assay; summary of the method: as §2
[5] = Inhibition of Beta-lactamase OXA-10 expressed in Escherichia coli BL21 (DE3) by nitrocefin hydrolysis assay; summary of the method: as §2
[6] = Inhibition of Beta-lactamase OXA-1 expressed in Escherichia coli BL21 (DE3) by nitrocefin hydrolysis assay; summary of the method: as §2
[7] = Inhibition of Beta-lactamase OXA-24/40 expressed in Escherichia coli BL21 (DE3) by nitrocefin hydrolysis assay; summary of the method: as §2
Escherichia coli = experiment: Antibacterial activity against Escherichia coli DH10B harboring RGN238 plasmid containing Beta-lactamase OXA-1 at 4 ug/ml in presence of increasing concentrations of piperacillin by broth agar dilution assay; assay type: functional
Summary of the method: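 Lysogeny broth agar dilution MIC on E. coli DH10B carrying plasmid RGN238 with blaOXA-1. Piperacillin tested at increasing concentrations with the inhibitor held at a constant 4 μg/ml. Plates inoculated by Steers replicator with 10 μl of a diluted overnight culture containing 10^4 CFU.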

Structure (SMILES)	kcat/Km [1]	Km [2]	kcat [2]	pKi [3]	pKi [4]	pKi [5]	pKi [6]	pKi [7]	MIC (Escherichia coli)
O=C(Cc1cccs1)N[C@@H]1C(=O)N2C(C(=O)[O-])=C(C[n+]3ccccc3)CS[C@H]12	210000 M⁻¹ s⁻¹	80 µM	16 s⁻¹						
O=C(O)[C@H]1/C(=C/CO)O[C@@H]2CC(=O)N21 [CLAVULANIC ACID]				4.72	4.35	3.98	3.71	4.29	
CC1(C)S[C@@H]2[C@H](NC(=O)[C@H](N)c3ccccc3)C(=O)N2[C@H]1C(=O)O	6e+06 M⁻¹ s⁻¹	64 µM	357 s⁻¹						
CC(=O)OC[C@@]1(C)[C@H](C(=O)O)N2C(=O)/C(=C/c3ccccn3)[C@H]2S1(=O)=O				5.40	6.06	4.77	5.85	5.62	
C[C@]1(COC(=O)Cc2ccc(O)c(O)c2)[C@H](C(=O)O)N2C(=O)/C(=C/c3ccccn3)[C@H]2S1(=O)=O				5.85	6.70	5.10	6.15	6.19	128 µg/mL
C[C@]1(Cn2ccnn2)[C@H](C(=O)O)N2C(=O)C[C@H]2S1(=O)=O [TAZOBACTAM]				4.52	4.40	3.77	3.23	3.57	512 µg/mL
Cc1onc(-c2ccccc2)c1C(=O)N[C@@H]1C(=O)N2[C@@H]1SC(C)(C)[C@@H]2C(=O)O	1.9e+07 M⁻¹ s⁻¹	31 µM	577 s⁻¹						
O=C(Cc1cccs1)N[C@@H]1C(=O)N2C(C(=O)O)=C(/C=C/c3ccc([N+](=O)[O-])cc3[N+](=O)[O-])CS[C@H]12	1e+07 M⁻¹ s⁻¹	9 µM	94 s⁻¹						
